Columns and labels:
Plasmodium berghei [1] = experiment: Antimalarial activity against Plasmodium berghei infected in Swiss Webster mouse assessed as mouse survival rate at 100 mg/kg administered once daily via oral gavage for 4 consecutive days beginning 1 hr after infection measured on day 5 post infection relative to control; assay type: functional
How it was run: (§1)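 Mice given an intraperitoneal injection of P. berghei-infected erythrocytes taken from a previously infected animal. Oral dosing once daily for 4 consecutive days, starting 1 h after infection. Vehicle: polyethylene glycol 300/propylene glycol/water (weight ratio 55/25/20). Percent survival recorded daily from day 4 to day 20. Chloroquine 30 mg/kg and vehicle-only groups served as controls.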

Plasmodium berghei [2] = experiment: Antimalarial activity against Plasmodium berghei infected in Swiss Webster mouse assessed as mouse survival rate at 100 mg/kg administered once daily via oral gavage for 4 consecutive days beginning 1 hr after infection measured on day 8 post infection relative to control; assay type: functional; how it was run: as §1
Plasmodium berghei [3] = experiment: Antimalarial activity against Plasmodium berghei infected in Swiss Webster mouse assessed as mouse survival rate at 1 mg/kg administered once daily via oral gavage for 4 consecutive days beginning 1 hr after infection measured on day 4 post infection relative to control; assay type: functional; how it was run: as §1
Plasmodium falciparum [4] = experiment: Antimalarial activity against chloroquine-sensitive Plasmodium falciparum 3D7 infected in human erythrocytes assessed as reduction in [3H]-hypoxanthine incorporation preincubated for 24 hrs followed by [3H]-hypoxanthine addition measured after 24 hrs by scintillation counting method; assay type: functional, cell-based
How it was run: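 P. falciparum 3D7 cultures were exposed to the compound for 48 h, with atovaquone as the reference control. IC50 was taken from three replicates.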

Plasmodium berghei [5] = experiment: Antimalarial activity against Plasmodium berghei infected in Swiss Webster mouse assessed as mouse survival rate at 100 mg/kg administered once daily via oral gavage for 4 consecutive days beginning 1 hr after infection measured on day 7 post infection relative to control; assay type: functional; how it was run: as §1
Plasmodium berghei [6] = experiment: Antimalarial activity against Plasmodium berghei infected in Swiss Webster mouse assessed as mouse survival rate at 3 mg/kg administered once daily via oral gavage for 4 consecutive days beginning 1 hr after infection measured on day 5 post infection relative to control; assay type: functional
How it was run: (§2)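 P. berghei-infected erythrocytes taken from a previously infected mouse were injected intraperitoneally. Oral dosing, once daily for 4 consecutive days, began 1 h after infection, in polyethylene glycol 300/propylene glycol/water (55/25/20 by weight). Chloroquine at 30 mg/kg was the positive control, with a vehicle-only group. Percent survival was recorded daily from day 4 to day 20.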

Plasmodium berghei [7] = experiment: Antimalarial activity against Plasmodium berghei infected in Swiss Webster mouse assessed as mouse survival rate at 33 mg/kg administered once daily via oral gavage for 4 consecutive days beginning 1 hr after infection measured on day 8 post infection relative to control; assay type: functional; how it was run: as §2
Plasmodium berghei [8] = experiment: Antimalarial activity against Plasmodium berghei infected in Swiss Webster mouse assessed as mouse survival rate at 100 mg/kg administered once daily via oral gavage for 4 consecutive days beginning 1 hr after infection measured on day 4 post infection relative to control; assay type: functional; how it was run: as §1
Plasmodium berghei [9] = experiment: Antimalarial activity against Plasmodium berghei infected in Swiss Webster mouse assessed as mouse survival rate at 1 mg/kg administered once daily via oral gavage for 4 consecutive days beginning 1 hr after infection measured on day 7 post infection relative to control; assay type: functional; how it was run: as §1
Plasmodium berghei [10] = experiment: Antimalarial activity against Plasmodium berghei infected in Swiss Webster mouse assessed as mouse survival rate at 11 mg/kg administered once daily via oral gavage for 4 consecutive days beginning 1 hr after infection measured on day 5 post infection relative to control; assay type: functional; how it was run: as §2
Plasmodium berghei [11] = experiment: Antimalarial activity against Plasmodium berghei infected in Swiss Webster mouse assessed as mouse survival rate at 100 mg/kg administered once daily via oral gavage for 4 consecutive days beginning 1 hr after infection measured on day 6 post infection relative to control; assay type: functional; how it was run: as §1
Plasmodium berghei [12] = experiment: Antimalarial activity against Plasmodium berghei infected in Swiss Webster mouse assessed as mouse survival rate at 33 mg/kg administered once daily via oral gavage for 4 consecutive days beginning 1 hr after infection measured on day 6 post infection relative to control; assay type: functional; how it was run: as §2
Plasmodium berghei [13] = experiment: Antimalarial activity against Plasmodium berghei infected in Swiss Webster mouse assessed as mouse survival rate at 100 mg/kg administered once daily via oral gavage for 4 consecutive days beginning 1 hr after infection measured on day 10 post infection relative to control; assay type: functional; how it was run: as §1
Plasmodium berghei [14] = experiment: Antimalarial activity against Plasmodium berghei infected in Swiss Webster mouse assessed as mouse survival rate at 33 mg/kg administered once daily via oral gavage for 4 consecutive days beginning 1 hr after infection measured on day 5 post infection relative to control; assay type: functional; how it was run: as §2
Plasmodium berghei [15] = experiment: Antimalarial activity against Plasmodium berghei infected in Swiss Webster mouse assessed as mouse survival rate at 3 mg/kg administered once daily via oral gavage for 4 consecutive days beginning 1 hr after infection measured on day 6 post infection relative to control; assay type: functional; how it was run: as §2
Plasmodium berghei [16] = experiment: Antimalarial activity against Plasmodium berghei infected in Swiss Webster mouse assessed as mouse survival rate at 100 mg/kg administered once daily via oral gavage for 4 consecutive days beginning 1 hr after infection measured on day 12 post infection relative to control; assay type: functional; how it was run: as §1
Plasmodium berghei [17] = experiment: Antimalarial activity against Plasmodium berghei infected in Swiss Webster mouse assessed as mouse survival rate at 33 mg/kg administered once daily via oral gavage for 4 consecutive days beginning 1 hr after infection measured on day 7 post infection relative to control; assay type: functional; how it was run: as §2
Plasmodium berghei [18] = experiment: Antimalarial activity against Plasmodium berghei infected in Swiss Webster mouse assessed as mouse survival rate at 100 mg/kg administered once daily via oral gavage for 4 consecutive days beginning 1 hr after infection measured on day 11 post infection relative to control; assay type: functional; how it was run: as §1
Plasmodium berghei [19] = experiment: Antimalarial activity against Plasmodium berghei infected in Swiss Webster mouse assessed as mouse survival rate at 11 mg/kg administered once daily via oral gavage for 4 consecutive days beginning 1 hr after infection measured on day 7 post infection relative to control; assay type: functional; how it was run: as §2
Plasmodium berghei [20] = experiment: Antimalarial activity against Plasmodium berghei infected in Swiss Webster mouse assessed as mouse survival rate at 100 mg/kg administered once daily via oral gavage for 4 consecutive days beginning 1 hr after infection measured on day 13 post infection relative to control; assay type: functional; how it was run: as §1
Plasmodium berghei [21] = experiment: Antimalarial activity against Plasmodium berghei infected in Swiss Webster mouse assessed as mouse survival rate at 11 mg/kg administered once daily via oral gavage for 4 consecutive days beginning 1 hr after infection measured on day 6 post infection relative to control; assay type: functional; how it was run: as §2
Plasmodium falciparum [22] = experiment: Antimalarial activity against chloroquine-resistant Plasmodium falciparum W2 infected in human erythrocytes after 48 hrs by YOYO-1 dye based flow cytometric analysis; assay type: functional, cell-based; conditions: W2, 48 h
How it was run: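 P. falciparum W2 cultures were exposed to the compound for 48 h, with artemisinin and chloroquine as reference controls. IC50 was taken from two independent replicates.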

Plasmodium berghei [23] = experiment: Antimalarial activity against Plasmodium berghei infected in Swiss Webster mouse assessed as mouse survival rate administered once daily via oral gavage for 4 consecutive days beginning 1 hr after infection measured on day 4 post infection; assay type: functional; how it was run: as §1
Plasmodium berghei [24] = experiment: Antimalarial activity against Plasmodium berghei infected in Swiss Webster mouse assessed as mouse survival rate at 11 mg/kg administered once daily via oral gavage for 4 consecutive days beginning 1 hr after infection measured on day 4 post infection relative to control; assay type: functional; how it was run: as §2
Plasmodium berghei [25] = experiment: Antimalarial activity against Plasmodium berghei infected in Swiss Webster mouse assessed as mouse survival rate at 1 mg/kg administered once daily via oral gavage for 4 consecutive days beginning 1 hr after infection measured on day 5 post infection relative to control; assay type: functional; how it was run: as §1
Plasmodium berghei [26] = experiment: Antimalarial activity against Plasmodium berghei infected in Swiss Webster mouse assessed as mouse survival rate at 33 mg/kg administered once daily via oral gavage for 4 consecutive days beginning 1 hr after infection measured on day 4 post infection relative to control; assay type: functional; how it was run: as §2
Plasmodium berghei [27] = experiment: Antimalarial activity against Plasmodium berghei infected in Swiss Webster mouse assessed as mouse survival rate at 100 mg/kg administered once daily via oral gavage for 4 consecutive days beginning 1 hr after infection measured on day 14 post infection relative to control; assay type: functional; how it was run: as §1
Plasmodium berghei [28] = experiment: Antimalarial activity against Plasmodium berghei infected in Swiss Webster mouse assessed as mouse survival rate at 3 mg/kg administered once daily via oral gavage for 4 consecutive days beginning 1 hr after infection measured on day 4 post infection relative to control; assay type: functional; how it was run: as §2
Plasmodium berghei [29] = experiment: Antimalarial activity against Plasmodium berghei infected in Swiss Webster mouse assessed as mouse survival rate at 100 mg/kg administered once daily via oral gavage for 4 consecutive days beginning 1 hr after infection measured on day 9 post infection relative to control; assay type: functional; how it was run: as §1
Plasmodium berghei [30] = experiment: Antimalarial activity against Plasmodium berghei infected in Swiss Webster mouse assessed as mouse survival rate at 1 mg/kg administered once daily via oral gavage for 4 consecutive days beginning 1 hr after infection measured on day 6 post infection relative to control; assay type: functional; how it was run: as §1
Plasmodium berghei [31] = experiment: Antimalarial activity against Plasmodium berghei infected in Swiss Webster mouse assessed as mouse survival rate at 33 mg/kg administered once daily via oral gavage for 4 consecutive days beginning 1 hr after infection measured on day 9 post infection relative to control; assay type: functional; how it was run: as §2
Plasmodium berghei [32] = experiment: Antimalarial activity against Plasmodium berghei infected in Swiss Webster mouse assessed as mouse survival rate at 3 mg/kg administered once daily via oral gavage for 4 consecutive days beginning 1 hr after infection measured on day 7 post infection relative to control; assay type: functional; how it was run: as §2

SMILES: Cc1c(Oc2cnc(C(=O)N[C@@H](CO)C(C)C)cn2)ccc2c1B(O)OC2
- survival at 100 mg/kg (Plasmodium berghei [1]): 100%
- survival at 100 mg/kg (Plasmodium berghei [2]): 100%
- survival at 1 mg/kg (Plasmodium berghei [3]): 100%
- IC50 (Plasmodium falciparum [4]): 466 nM
- survival at 100 mg/kg (Plasmodium berghei [5]): 100%
- survival at 3 mg/kg (Plasmodium berghei [6]): 100%
- survival at 33 mg/kg (Plasmodium berghei [7]): 80%
- survival at 100 mg/kg (Plasmodium berghei [8]): 100%
- survival at 1 mg/kg (Plasmodium berghei [9]): 0%
- survival at 11 mg/kg (Plasmodium berghei [10]): 100%
- survival at 100 mg/kg (Plasmodium berghei [11]): 100%
- survival at 33 mg/kg (Plasmodium berghei [12]): 100%
- survival at 100 mg/kg (Plasmodium berghei [13]): 40%
- survival at 33 mg/kg (Plasmodium berghei [14]): 100%
- survival at 3 mg/kg (Plasmodium berghei [15]): 100%
- survival at 100 mg/kg (Plasmodium berghei [16]): 40%
- survival at 33 mg/kg (Plasmodium berghei [17]): 80%
- survival at 100 mg/kg (Plasmodium berghei [18]): 40%
- survival at 11 mg/kg (Plasmodium berghei [19]): 0%
- survival at 100 mg/kg (Plasmodium berghei [20]): 40%
- survival at 11 mg/kg (Plasmodium berghei [21]): 100%
- IC50 (Plasmodium falciparum [22]): 149 nM
- ED90 (Plasmodium berghei [23]): 26.7 mg/kg
- survival at 11 mg/kg (Plasmodium berghei [24]): 100%
- survival at 1 mg/kg (Plasmodium berghei [25]): 100%
- survival at 33 mg/kg (Plasmodium berghei [26]): 100%
- survival at 100 mg/kg (Plasmodium berghei [27]): 40%
- survival at 3 mg/kg (Plasmodium berghei [28]): 100%
- survival at 100 mg/kg (Plasmodium berghei [29]): 100%
- survival at 1 mg/kg (Plasmodium berghei [30]): 100%
- survival at 33 mg/kg (Plasmodium berghei [31]): 0%
- survival at 3 mg/kg (Plasmodium berghei [32]): 0%

Reference: ChEMBL document CHEMBL4038305, “Benzoxaborole Antimalarial Agents. Part 5. Lead Optimization of Novel Amide Pyrazinyloxy Benzoxaboroles and Identification of a Preclinical Candidate” (J Med Chem, 2017)
